# Measurements reported in ChEMBL document CHEMBL5058577, “EUbOPEN Chemogenomics Library 2 (Multiplex)” (2022).
# System: U2OS
# Experiment: Multiplex assay against U2OS
# Type: toxicity, cell-based
# Settings: human
# Procedure, shortened: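 Compound was added to live cells that had been stained at seeding with Hoechst33342, BioTracker Green Microtubule Cytoskeleton Dye, MitoTracker Red and Annexin V Alexa Fluor 680, and imaging followed on a CQ1 microscope at 37°C and 5% CO2. CellPathfinder machine-learning gating divided cells into Hoechst high-intensity objects or normal cells, normal cells into healthy, pyknosed or fragmented nuclei, and pyknosed cells into mitotic or apoptotic. Tubulin, mitochondrial-mass and membrane-permeability phenotypes are per cents of healthy-nucleus cells.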
# [1] = 12 h, 1 µM, compound concentration 1 uM, replicate 1
# [2] = 12 h, 1 µM, compound concentration 1 uM, replicate 2
# [3] = 12 h, 10 µM, compound concentration 10 uM, replicate 1
# [4] = 12 h, 10 µM, compound concentration 10 uM, replicate 2
# [5] = 24 h, 1 µM, compound concentration 1 uM, replicate 1
# [6] = 24 h, 1 µM, compound concentration 1 uM, replicate 2
# [7] = 24 h, 10 µM, compound concentration 10 uM, replicate 1
# [8] = 24 h, 10 µM, compound concentration 10 uM, replicate 2
# [9] = 48 h, 1 µM, compound concentration 1 uM, replicate 1
# [10] = 48 h, 1 µM, compound concentration 1 uM, replicate 2
# [11] = 48 h, 10 µM, compound concentration 10 uM, replicate 1
# [12] = 48 h, 10 µM, compound concentration 10 uM, replicate 2
smiles,measurement,setting,value
C[C@H]1[C@H]2CC[C@H]3[C@@H]4CC=C5C[C@@H](N(C)C)CC[C@]5(C)[C@H]4CC[C@]23CN1C [CONESSINE],Population Apoptotic (%),[1],80%
same,Population Fragmented Nuclei (%),[1],23%
same,Population Healthy Nuclei (%),[1],70%
same,Population Hoechst High Intensity Objects (%),[1],2%
same,Population Membrane Permeable-Phenotype (%),[1],5%
same,Population Mitochondria Different-Phenotype (%),[1],1%
same,Population Mitotic Cells (%),[1],20%
same,Population Normal (%),[1],97%
same,Population Pyknosed Nuclei (%),[1],6%
same,Population Tubulin-Different-Phenotype (%),[1],2%
same,Total Cell Count,[1],248
same,Population Apoptotic (%),[2],58%
same,Population Fragmented Nuclei (%),[2],16%
same,Population Healthy Nuclei (%),[2],73%
same,Population Hoechst High Intensity Objects (%),[2],1%
same,Population Mitochondria Different-Phenotype (%),[2],2%
same,Population Mitotic Cells (%),[2],41%
same,Population Normal (%),[2],98%
same,Population Pyknosed Nuclei (%),[2],9%
same,Population Tubulin-Different-Phenotype (%),[2],3%
same,Total Cell Count,[2],124
same,Population Apoptotic (%),[3],55%
same,Population Fragmented Nuclei (%),[3],19%
same,Population Healthy Nuclei (%),[3],71%
same,Population Hoechst High Intensity Objects (%),[3],2%
same,Population Membrane Permeable-Phenotype (%),[3],5%
same,Population Mitochondria Different-Phenotype (%),[3],0%
same,Population Mitotic Cells (%),[3],45%
same,Population Normal (%),[3],97%
same,Population Pyknosed Nuclei (%),[3],8%
same,Population Tubulin-Different-Phenotype (%),[3],1%
same,Total Cell Count,[3],237
same,Population Apoptotic (%),[4],100%
same,Population Fragmented Nuclei (%),[4],17%
same,Population Healthy Nuclei (%),[4],68%
same,Population Hoechst High Intensity Objects (%),[4],0%
same,Population Membrane Permeable-Phenotype (%),[4],8%
same,Population Mitochondria Different-Phenotype (%),[4],5%
same,Population Mitotic Cells (%),[4],0%
same,Population Normal (%),[4],99%
same,Population Pyknosed Nuclei (%),[4],13%
same,Population Tubulin-Different-Phenotype (%),[4],6%
same,Total Cell Count,[4],107
same,Population Apoptotic (%),[5],90%
same,Population Fragmented Nuclei (%),[5],18%
same,Population Healthy Nuclei (%),[5],74%
same,Population Hoechst High Intensity Objects (%),[5],2%
same,Population Membrane Permeable-Phenotype (%),[5],6%
same,Population Mitochondria Different-Phenotype (%),[5],1%
same,Population Mitotic Cells (%),[5],9%
same,Population Normal (%),[5],97%
same,Population Pyknosed Nuclei (%),[5],7%
same,Population Tubulin-Different-Phenotype (%),[5],3%
same,Total Cell Count,[5],307
same,Population Apoptotic (%),[6],100%
same,Population Fragmented Nuclei (%),[6],11%
same,Population Healthy Nuclei (%),[6],81%
same,Population Hoechst High Intensity Objects (%),[6],1%
same,Population Membrane Permeable-Phenotype (%),[6],8%
same,Population Mitochondria Different-Phenotype (%),[6],5%
same,Population Mitotic Cells (%),[6],0%
same,Population Normal (%),[6],98%
same,Population Tubulin-Different-Phenotype (%),[6],7%
same,Total Cell Count,[6],153
same,Population Apoptotic (%),[7],65%
same,Population Fragmented Nuclei (%),[7],20%
same,Population Healthy Nuclei (%),[7],71%
same,Population Hoechst High Intensity Objects (%),[7],2%
same,Population Membrane Permeable-Phenotype (%),[7],2%
same,Population Mitochondria Different-Phenotype (%),[7],0%
same,Population Mitotic Cells (%),[7],35%
same,Population Normal (%),[7],97%
same,Population Pyknosed Nuclei (%),[7],7%
same,Population Tubulin-Different-Phenotype (%),[7],1%
same,Total Cell Count,[7],265
same,Population Apoptotic (%),[8],100%
same,Population Fragmented Nuclei (%),[8],19%
same,Population Hoechst High Intensity Objects (%),[8],4%
same,Population Membrane Permeable-Phenotype (%),[8],10%
same,Population Mitochondria Different-Phenotype (%),[8],4%
same,Population Mitotic Cells (%),[8],0%
same,Population Normal (%),[8],95%
same,Population Pyknosed Nuclei (%),[8],8%
same,Population Tubulin-Different-Phenotype (%),[8],9%
same,Total Cell Count,[8],134
same,Population Apoptotic (%),[9],83%
same,Population Fragmented Nuclei (%),[9],16%
same,Population Healthy Nuclei (%),[9],79%
same,Population Hoechst High Intensity Objects (%),[9],2%
same,Population Membrane Permeable-Phenotype (%),[9],4%
same,Population Mitochondria Different-Phenotype (%),[9],2%
same,Population Mitotic Cells (%),[9],16%
same,Population Normal (%),[9],97%
same,Population Pyknosed Nuclei (%),[9],4%
same,Population Tubulin-Different-Phenotype (%),[9],1%
same,Total Cell Count,[9],430
same,Population Apoptotic (%),[10],86%
same,Population Healthy Nuclei (%),[10],73%
same,Population Mitochondria Different-Phenotype (%),[10],0%
same,Population Mitotic Cells (%),[10],13%
same,Population Pyknosed Nuclei (%),[10],9%
same,Population Tubulin-Different-Phenotype (%),[10],2%
same,Total Cell Count,[10],227
same,Population Apoptotic (%),[11],89%
same,Population Fragmented Nuclei (%),[11],19%
same,Population Healthy Nuclei (%),[11],73%
same,Population Hoechst High Intensity Objects (%),[11],1%
same,Population Membrane Permeable-Phenotype (%),[11],4%
same,Population Mitochondria Different-Phenotype (%),[11],2%
same,Population Mitotic Cells (%),[11],10%
same,Population Normal (%),[11],98%
same,Population Pyknosed Nuclei (%),[11],7%
same,Population Tubulin-Different-Phenotype (%),[11],3%
same,Total Cell Count,[11],370
same,Population Apoptotic (%),[12],85%
same,Population Fragmented Nuclei (%),[12],15%
same,Population Healthy Nuclei (%),[12],72%
same,Population Hoechst High Intensity Objects (%),[12],6%
same,Population Membrane Permeable-Phenotype (%),[12],9%
same,Population Mitochondria Different-Phenotype (%),[12],5%
same,Population Mitotic Cells (%),[12],15%
same,Population Normal (%),[12],93%
same,Population Pyknosed Nuclei (%),[12],12%
same,Population Tubulin-Different-Phenotype (%),[12],6%
same,Total Cell Count,[12],175
